Experiment [1] deals with HT-1080. As to the kind of experiment: Growth inhibition of human HT1080 cells after 24 hrs by alamar blue assay. Type of experiment: functional, cell-based. To be noted: HT-1080, 24 h. In general terms: Alamar Blue is a resazurin reagent that responds to reducing activity.
Experiment [2] is described as follows: Growth inhibition of human BJeLR cells after 24 hrs by alamar blue assay. It is filed as functional, cell-based.
The test system of experiment [3] is MCF-10A. Put plainly: Growth inhibition of human MCF10A cells after 24 hrs by alamar blue assay. It is filed as functional, cell-based.
The test system of experiment [4] is HT-1080. As to the kind of experiment: Inhibition of microtubule polymerization in human HT1080 cells at 272 nM for 4 hrs by immunocytochemistry analysis. It is filed as cell-based. The method, boiled down:
(§1)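 HT-1080 cells were treated, then immunofluorescence-stained for microtubules and scored for loss of the hairlike network. Colchicine- and vinblastine-treated cells served as controls.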

Experiment [5] deals with HT-1080. Put plainly: Induction of apoptosis in human HT1080 cells assessed as caspase activation after 24 to 48 hrs. Type of experiment: functional, cell-based.
For experiment [6], the system named is HT-1080. Put plainly: Induction of cell death in human HT1080 cells assessed as viability at 0.1 to 10000 nM after 24 hrs in the presence of caspase inhibitor Boc-D-fmk. Type of experiment: functional, cell-based.
Experiment [7] deals with HT-1080. Put plainly: Induction of cell death in human HT1080 cells assessed as viability at 0.1 to 10000 nM after 24 hrs in the presence of caspase inhibitor zVAD-fmk. Type of experiment: functional, cell-based.
Experiment [8] relates to HT-1080. Put plainly: Induction of apoptosis in human HT1080 cells assessed as caspase activation at 0.33 to 2729 nM. Type of experiment: functional, cell-based. The note with it: TDE = time-dependent effect.
Experiment [9] relates to HT-1080. As to the kind of experiment: Induction of cell death in human HT1080 cells in presence of calcium channel inhibitor Co2+. It is filed as functional, cell-based.
For experiment [10], the target named is Tubulin (Sus scrofa) (UniProt P02554+P02550). As to the kind of experiment: Inhibition of pig brain tubulin polymerization at 5 uM measured every min for 60 mins by spectrophotometry. The method, boiled down: (§2)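 Purified porcine brain tubulin self-polymerized into microtubules in buffer, and polymerization was followed as the rise in light scattering at 340 nm.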

For experiment [11], the system named is HT-1080. As to the kind of experiment: Induction of apoptosis in human HT1080 cells assessed as caspase activation at 0.33 to 2714 nM. It is filed as functional, cell-based. The note with it: TDE = time-dependent effect.
Experiment [12] relates to HT-1080. The note with it: Homo sapiens, 100 nM.
In experiment [13] the test system is HT-1080. Put plainly: Inhibition of microtubule polymerization in human HT1080 cells at 50 nM for 4 hrs by immunocytochemistry analysis. It is filed as cell-based.
The subject of experiment [14] is HT-1080. Put plainly: Inhibition of microtubule polymerization in human HT1080 cells at 250 nM for 4 hrs by immunocytochemistry analysis. Type of experiment: cell-based. The method, boiled down: as §1
Experiment [15] is filed under the species Sus scrofa. Put plainly: Stabilization of pig brain microtubule at 5 uM measured every min for 60 mins by spectrophotometry. The method in brief: as §2
In experiment [16] the test system is HT-1080. Put plainly: Induction of apoptosis in human HT1080 cells assessed as caspase activation at 0.81 to 6006 nM. Type of experiment: functional, cell-based. The note with it: TDE = time-dependent effect.

Active and inactive are the calls of the source. No cut-off for these calls is given here. Bounds are passed on as bounds.

Chain of Tubulin (Sus scrofa) (P02550 whole entry, looked up): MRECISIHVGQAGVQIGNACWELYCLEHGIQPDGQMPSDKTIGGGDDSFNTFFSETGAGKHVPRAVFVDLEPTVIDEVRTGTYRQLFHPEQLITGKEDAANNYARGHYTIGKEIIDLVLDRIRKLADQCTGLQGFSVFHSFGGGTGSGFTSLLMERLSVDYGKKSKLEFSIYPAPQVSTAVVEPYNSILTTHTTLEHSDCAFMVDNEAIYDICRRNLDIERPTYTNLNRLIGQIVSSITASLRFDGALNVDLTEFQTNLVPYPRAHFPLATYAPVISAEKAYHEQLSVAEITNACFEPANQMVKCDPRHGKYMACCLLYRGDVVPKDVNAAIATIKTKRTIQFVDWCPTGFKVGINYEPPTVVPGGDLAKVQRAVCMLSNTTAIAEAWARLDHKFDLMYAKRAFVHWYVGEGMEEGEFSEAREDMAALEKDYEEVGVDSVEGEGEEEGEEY
Chain of Tubulin (Sus scrofa) (P02554 whole entry, looked up): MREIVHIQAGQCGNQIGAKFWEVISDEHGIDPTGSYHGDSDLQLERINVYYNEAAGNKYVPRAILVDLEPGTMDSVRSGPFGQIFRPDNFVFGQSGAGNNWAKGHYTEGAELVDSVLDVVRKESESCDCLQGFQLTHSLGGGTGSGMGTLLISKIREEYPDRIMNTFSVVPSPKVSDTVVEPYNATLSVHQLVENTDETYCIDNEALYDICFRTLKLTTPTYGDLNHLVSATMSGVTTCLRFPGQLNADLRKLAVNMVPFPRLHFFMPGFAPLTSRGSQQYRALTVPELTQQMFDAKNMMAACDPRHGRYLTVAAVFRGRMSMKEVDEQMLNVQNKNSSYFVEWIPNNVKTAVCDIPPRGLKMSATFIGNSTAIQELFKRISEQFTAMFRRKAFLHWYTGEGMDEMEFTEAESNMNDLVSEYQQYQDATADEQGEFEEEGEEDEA

For the compound `CCOc1ccc(C2=Nn3c(nnc3-c3ccccc3OC)SC2)cc1`, the concentration giving a half-maximal response (EC50) in experiment [1], in [2] and in [3] was less than 100 nM each time. Moreover, the inhibition entry in experiment [4] was “Active”. The Activity entry was “Dose-dependent effect” in experiment [5] and “tde” in experiment [8]. Further, the result in [6], in [7] and in [9] was Active.

Consider `O=S(=O)(c1ccc(-c2cnc(C3CC3)o2)cc1)N1CCCc2ccccc21`, for which the concentration giving a half-maximal response (EC50) in [1], in [2] and in experiment [3] was less than 100 nM each time. The inhibition entry in experiment [4] and in experiment [10] was “Active” each time. The figures for the Activity entry in [5] and in experiment [11] were “Dose-dependent effect” and “tde”, respectively. Further, the outcome in experiment [6], in experiment [7] and in experiment [9] was Active.

For the compound `CC[C@]1(O)C[C@@H]2CN(CCc3c([nH]c4ccccc34)[C@@](C(=O)OC)(c3cc4c(cc3OC)N(C)[C@H]3[C@@](O)(C(=O)OC)[C@H](OC(C)=O)[C@]5(CC)C=CCN6CC[C@]43[C@@H]65)C2)C1`, the inhibition entry in experiment [10] and in experiment [12] was “Active” in each case.

As to `COc1cc2c(c(OC)c1OC)-c1ccc(OC)c(=O)cc1[C@@H](NC(C)=O)CC2`, in experiment [13], the inhibition entry is “Active”.

As to `COc1ccccc1N1CCN(C(=O)c2cc(=O)c3cc(C)cc(C)c3o2)CC1`, the EC50 in experiment [1], in [2] and in experiment [3] was less than 100 nM throughout. The inhibition entry in experiment [14] was “inactive”. Further, the Activity entry in experiment [5] was “Dose-dependent effect”; in experiment [16], “tde”. For the same compound, the result in experiment [6], in experiment [7], in experiment [15] and in [9] was Active.

Regarding `CC(=O)O[C@H]1C(=O)[C@@]2(C)[C@H]([C@H](OC(=O)c3ccccc3)[C@]3(O)C[C@H](OC(=O)[C@H](O)[C@@H](NC(=O)c4ccccc4)c4ccccc4)C(C)=C1C3(C)C)[C@]1(OC(C)=O)CO[C@@H]1C[C@@H]2O`, the result in experiment [15] was Active.

What is called EC50 is the concentration at which the effect is half-maximal. A low value points to a more potent agent.

Source of the values: ChEMBL document CHEMBL2062452, “Identification of Simple Compounds with Microtubule-Binding Activity That Inhibit Cancer Cell Growth with High Potency” (ACS Med Chem Lett, 2011).
